ChEMBL document CHEMBL3286133, “Synthesis, biological evaluation and molecular docking studies of trans-indole-3-acrylamide derivatives, a new class of tubulin polymerization inhibitors” (Bioorg Med Chem, 2014)
The source made the active and inactive calls. The rule behind the calls is not given here.

How the values were obtained:
HeLa [1] = assay: Antiproliferative activity against human HeLa cells after 48 hrs by MTT assay; format: functional, cell-based
MDA-MB-231 = assay: Antiproliferative activity against human MDA-MB-231 cells after 48 hrs by MTT assay; format: functional, cell-based; conditions: MDA-MB-231, 48 h
Outline: (§1)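 MTT viability assay. HL-60 and Raji were grown in RPMI-1640 and MCF7/MDA-MB-231 in DMEM, all with 10% FBS, at 37 °C under 5% CO₂. Cells were seeded at 10,000/well, held overnight in 1% FBS medium, then exposed 48 h to 0.1–125 µM. Solvent control was 0.1% DMSO. MTT was 0.5 mg/mL for 4 h, formazan was dissolved in DMSO, and absorbance read at 570 nm. Quadruplicates; IC50 taken from concentration–response curves.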

MCF7 = assay: Antiproliferative activity against human MCF7 cells after 48 hrs by MTT assay; format: functional, cell-based; conditions: MCF7, 48 h; outline: as §1
Raji = assay: Antiproliferative activity against human Raji cells after 48 hrs by MTT assay; format: functional, cell-based; outline: as §1
HL-60 [2] = assay: Antiproliferative activity against human HL60 cells after 48 hrs by MTT assay; format: functional, cell-based; conditions: HL-60, 48 h; outline: as §1
Tubulin (Bos taurus) [3] = biological target: T1, Tubulin (Bos taurus) (UniProt Q6B856+Q862L2+Q862F3); assay: Displacement of [3H]colchicine from bovine brain tubulin at 50 uM after 10 mins by liquid scintillation counting
Outline: (§2)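 [³H]colchicine binding in 0.1 mL. Bovine brain tubulin 1.0 µM, [³H]colchicine 5.0 µM, 1.0 M glutamate, 5% DMSO, inhibitor at 5 or 50 µM; 10 min at 37 °C. Reactions were stopped with ice-cold water and filtered through two stacked DEAE-cellulose filters, which were washed with cold water. Bound label was counted by liquid scintillation.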

Tubulin = Tubulin (Bos taurus, UniProt Q6B856+Q862L2+Q862F3); assay: Inhibition of bovine brain tubulin polymerization after 20 mins by spectrophotometry
HeLa [4] = assay: Cell cycle arrest in human HeLa cells assessed as decrease in accumulation at G1 phase at 0 to 30 uM for 24 hrs by flow cytometry; format: functional, cell-based
Outline: (§3)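 DNA-content flow cytometry. 5×10⁵ HeLa or HL-60 cells were treated 24 h at a range of concentrations. Cells were fixed in ice-cold 70% ethanol, lysed in buffer with RNase A and 0.1% Triton X-100, and stained with PI. Phase distribution was taken from DNA histograms. Means of three independent experiments.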

Tubulin (Bos taurus) [5] = biological target: T1, Tubulin (Bos taurus); assay: Displacement of [3H]colchicine from bovine brain tubulin at 5 uM after 10 mins by liquid scintillation counting; outline: as §2
HL-60 [6] = assay: Cell cycle arrest in human HL60 cells assessed as increase in accumulation at G2/M phase for 24 hrs by flow cytometry; format: functional, cell-based; outline: as §3
HeLa [7] = assay: Cell cycle arrest in human HeLa cells assessed as increase in accumulation at G2/M phase for 24 hrs by flow cytometry; format: functional, cell-based; outline: as §3
HL-60 [8] = assay: Cell cycle arrest in human HL60 cells assessed as decrease in accumulation at G1 phase at 0 to 30 uM for 24 hrs by flow cytometry; format: functional, cell-based; outline: as §3
HL-60 [9] = assay: Cell cycle arrest in human HL60 cells assessed as increase in accumulation at G2/M phase at 10 uM for 24 hrs by flow cytometry; format: functional; conditions: in the assay text read “at 15 to 30 uM” for “at 10 uM”; outline: as §3
HeLa [10] = assay: Cell cycle arrest in human HeLa cells assessed as increase in accumulation at G2/M phase at 10 uM for 24 hrs by flow cytometry; format: functional; conditions: in the assay text read “at 15 to 30 uM” for “at 10 uM”; outline: as §3
HeLa [11] = assay: Induction of apoptosis in human HeLa cells assessed as increase in number of early apoptotic cells for 24 and 48 hrs by annexin-V/propidium-iodide staining based flow cytometry; format: functional, cell-based
Outline: (§4)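 Annexin-V-FITC/PI double staining with flow cytometry on HL-60 and HeLa cells after 24 or 48 h of treatment. Excitation 488 nm; emission 525 nm (FITC) and 585 nm (PI). Early apoptotic cells scored as annexin-V+/PI−, late apoptotic as annexin-V+/PI+. Means of three independent experiments.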

HeLa [12] = assay: Induction of apoptosis in human HeLa cells assessed as increase in number of late apoptotic cells for 24 and 48 hrs by annexin-V/propidium-iodide staining based flow cytometry; format: functional, cell-based; outline: as §4
HeLa [13] = assay: Induction of apoptosis in human HeLa cells assessed as increase in number of early apoptotic cells at 1 and 10 uM hrs by annexin-V/propidium-iodide staining based flow cytometry; format: functional, cell-based; conditions: TDE = time-dependent effect; outline: as §4
HeLa [14] = assay: Induction of apoptosis in human HeLa cells assessed as increase in number of late apoptotic cells at 1 and 10 uM hrs by annexin-V/propidium-iodide staining based flow cytometry; format: functional, cell-based; conditions: TDE = time-dependent effect; outline: as §4
HL-60 [15] = assay: Induction of apoptosis in human HL60 cells assessed as increase in number of early apoptotic cells for 24 and 48 hrs by annexin-V/propidium-iodide staining based flow cytometry; format: functional, cell-based; outline: as §4
HL-60 [16] = assay: Induction of apoptosis in human HL60 cells assessed as increase in number of late apoptotic cells for 24 and 48 hrs by annexin-V/propidium-iodide staining based flow cytometry; format: functional, cell-based; outline: as §4
HL-60 [17] = assay: Induction of apoptosis in human HL60 cells assessed as increase in number of late apoptotic cells at 1 and 10 uM by annexin-V/propidium-iodide staining based flow cytometry; format: functional, cell-based; conditions: TDE = time-dependent effect; outline: as §4
HL-60 [18] = assay: Induction of apoptosis in human HL60 cells assessed as increase in number of early apoptotic cells at 1 and 10 uM by annexin-V/propidium-iodide staining based flow cytometry; format: functional, cell-based; conditions: TDE = time-dependent effect; outline: as §4
HL-60 [19] = assay: Induction of apoptosis in human HL60 cells assessed as increase in cleaved caspase-3 level at 1 to 10 uM after 24 to 48 hrs by western blot analysis; format: functional, cell-based
Outline: (§5)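 Western blot on HL-60 cells exposed for the indicated times. Lysates were cleared at 15000 × g, 4 °C; 20 µg protein was run on 7.5–15% SDS-PAGE and transferred to PVDF. Blocking in 5% BSA for 2 h, then caspase-3 and PARP antibodies overnight at 4 °C and peroxidase secondary for 60 min. ECL detection; β-actin reprobe as loading control.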

HL-60 [20] = assay: Induction of apoptosis in human HL60 cells assessed as increase in cleaved PARP level at 1 to 10 uM after 24 to 48 hrs by western blot analysis; format: functional, cell-based; outline: as §5
HL-60 [21] = assay: Cell cycle arrest in human HL60 cells assessed as decrease in accumulation at S phase at 0 to 30 uM for 24 hrs by flow cytometry; format: functional, cell-based; outline: as §3
HeLa [22] = assay: Cell cycle arrest in human HeLa cells assessed as decrease in accumulation at S phase at 0 to 30 uM for 24 hrs by flow cytometry; format: functional, cell-based; outline: as §3

SMILES | IC50 (HeLa [1]) | IC50 (MDA-MB-231) | IC50 (MCF7) | IC50 (Raji) | IC50 (HL-60 [2]) | inhibition (Tubulin (Bos taurus) [3]) | IC50 (Tubulin) | also measured
COc1cc(NC(=O)/C=C/c2c[nH]c3ccccc23)cc(OC)c1 | > 100 µM | > 100 µM | > 100 µM | 9.3 µM | 7.1 µM | 26% | > 40 µM | 
COc1ccc(OC)c(NC(=O)/C=C/c2c[nH]c3ccccc23)c1 | > 100 µM | > 100 µM | > 100 µM | 22.9 µM | 10.1 µM | 15% | > 40 µM | 
COc1ccc(CNC(=O)/C=C/c2c[nH]c3ccccc23)cc1OC | > 100 µM | > 100 µM | > 100 µM | > 100 µM | > 100 µM | 13% | > 40 µM | 
COc1ccc(CNC(=O)/C=C/c2c[nH]c3ccccc23)c(OC)c1 | > 100 µM | > 100 µM | > 100 µM | > 100 µM | > 100 µM |  | > 40 µM | 
COc1ccc(OC)c(CNC(=O)/C=C/c2c[nH]c3ccccc23)c1 | > 100 µM | > 100 µM | > 100 µM | > 100 µM | > 100 µM | 23% | > 40 µM | 
COc1cc(OC)c(NC(=O)/C=C/c2c[nH]c3ccccc23)c(OC)c1 | > 100 µM | > 100 µM | > 100 µM | > 100 µM | > 100 µM | 11% | > 40 µM | 
COc1ccc(NC(=O)/C=C/c2c[nH]c3ccccc23)c(OC)c1 | > 100 µM | > 100 µM | > 100 µM | 22.6 µM | 17.8 µM | 13% | > 40 µM | 
COc1cc(CNC(=O)/C=C/c2c[nH]c3ccccc23)ccc1O | > 100 µM | > 100 µM | > 100 µM | 33.1 µM | > 100 µM | 14% | > 40 µM | 

The next compounds have a lower IC50 (HeLa [1]) than those just listed; values first:

IC50 (HeLa [1]) | IC50 (MDA-MB-231) | IC50 (MCF7) | IC50 (Raji) | IC50 (HL-60 [2]) | inhibition (Tubulin (Bos taurus) [3]) | IC50 (Tubulin) | SMILES | also measured
36.5 µM | > 100 µM | > 100 µM | > 100 µM | > 100 µM | 12% | > 40 µM | COc1cccc(CNC(=O)/C=C/c2c[nH]c3ccccc23)c1OC | 
31.4 µM | > 100 µM | > 100 µM | 10.3 µM | 6.2 µM | 11% | > 40 µM | COc1ccc(NC(=O)/C=C/c2c[nH]c3ccccc23)cc1OC | 
23.7 µM | > 100 µM | 36.3 µM | 9.5 µM | 5.1 µM | 50% | 17 µM | COc1cc(NC(=O)/C=C/c2c[nH]c3ccccc23)cc(OC)c1OC | Activity (HeLa [4]): Active; inhibition (Tubulin (Bos taurus) [5]): 11%; Activity (HL-60 [6]): Dose-dependent effect; Activity (HeLa [7]): Dose-dependent effect; Activity (HL-60 [8]): Active; Activity (HL-60 [9]): 60%; Activity (HeLa [10]): > 80%; Activity (HeLa [11]): Dose-dependent effect; Activity (HeLa [12]): Dose-dependent effect; Activity (HeLa [13]): tde; Activity (HeLa [14]): tde; Activity (HL-60 [15]): Dose-dependent effect; Activity (HL-60 [16]): Dose-dependent effect; Activity (HL-60 [17]): tde; Activity (HL-60 [18]): tde; Activity (HL-60 [19]): Active; Activity (HL-60 [20]): Active; Activity (HL-60 [21]): Active; Activity (HeLa [22]): Active
